Assay results from ChEMBL document CHEMBL4732217, “Design, synthesis, biological evaluation, and docking studies of novel (imidazol-5-yl)pyrimidine-based derivatives as dual BRAF/p38α inhibitors” (Eur J Med Chem, 2021).

Columns and labels:
[1] = Selectivity index, ratio of IC50 for human IOSE-80PC cells to IC50 for human LOX IMVI cells
In short: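 IC50 against IOSE-80PC normal ovarian epithelial cells (MTT, 5-dose) divided by IC50 against LOX-IMVI melanoma cells (MTT, 24 h compound exposure, means of duplicate experiments ± S.D.).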

[2] = target: T1, Mitogen-activated protein kinase 14 (Homo sapiens, UniProt Q16539); test: Inhibition of p38 alpha (unknown origin) at 10 uM using Ser/Thr 15 as substrate incubated for 1 hr in presence of ATP by Z'-Lyte assay relative to control
In short: (§1)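 Run by a commercial kinase profiling service at 100 µM ATP. Single-point screening was followed by 5-point titration (1 nM, 10 nM, 100 nM, 1 µM, 10 µM) for IC50.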

[3] = Cytotoxicity against human IOSE-80PC cells assessed as reduction in cell viability incubated for 24 hrs by MTT assay; assay type: cell-based, IOSE80pc
In short: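 Human ovarian epithelial IOSE-80PC cells grown in RPMI 1640 with FBS and penicillin-streptomycin, seeded at 1 × 10⁵/mL, exposed to a range of compound concentrations in 5-dose mode. Viability read by MTT; IC50 derived.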

[4] = test system: Serine/threonine-protein kinase B-raf (Homo sapiens), P15056 [V600E]; test: Inhibition of BRAF V600E mutant (unknown origin) at 10 uM using Ser/Thr 03 as substrate after 1 hr in presence of ATP by Z'-LYTE assay relative to control; in short: as §1
LOX IMVI = test: cells; assay type: functional, cell-based; conditions: Homo sapiens, 24 h
[5] = target: T2, Serine/threonine-protein kinase B-raf (Homo sapiens, UniProt P15056, V600E); test: Inhibition of BRAF V600E mutant (unknown origin) using Ser/Thr 03 as substrate after 1 hr in presence of ATP by Z'-LYTE assay
[6] = target: T1, Mitogen-activated protein kinase 14; test: Inhibition of p38 alpha (unknown origin) using Ser/Thr 15 as substrate incubated for 1 hr in presence of ATP by Z'-Lyte assay
[7] = Inhibition of LPS stimulated TNF-alpha production in mouse RAW264.7 macrophages preincubated for 1 hr followed by LPS stimulation and measured after 24 hrs by EIA; assay type: functional
In short: (§2)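 RAW 264.7 macrophages plated at 2 × 10⁵ cells per well and left overnight. Pretreated 1 h with compound, then stimulated 24 h with lipopolysaccharide. TNF-α in culture supernatant measured by EIA. BAY 11-7082 reference tested at 0.5, 1.0, 5.0 and 10.0 µM. Values are means ± S.D.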

[8] = target: T2, Serine/threonine-protein kinase B-raf; test: Inhibition of BRAF V600E mutant (unknown origin) preincubated for 20 mins followed by 33P-ATP addition and measured after 2 hrs by HotSpot kinase assay
RAW264.7 = test: Potency index, ratio of BAY 11-7082 IC50 to compound IC50 for inhibition of LPS stimulated TNF-alpha production in mouse RAW264.7 macrophages; assay type: functional
[9] = Inhibition of LPS stimulated TNF-alpha production in mouse RAW264.7 macrophages at 1 uM preincubated for 1 hr followed by LPS stimulation and measured after 24 hrs by EIA relative to control; assay type: functional; conditions: time 25 hrs; in short: as §2
[10] = target: T1, Mitogen-activated protein kinase 14; test: Potency index, ratio of PP2 IC50 to compound IC50 for inhibition of P38 alpha (unknown origin)
[11] = Inhibition of LPS stimulated TNF-alpha production in mouse RAW264.7 macrophages at 10 uM preincubated for 1 hr followed by LPS stimulation and measured after 24 hrs by EIA relative to control; assay type: functional; conditions: time 25 hrs; in short: as §2
[12] = test system: Serine/threonine-protein kinase B-raf (Homo sapiens), P15056 [V600E]; test: Potency index, ratio of staurosporine IC50 to compound IC50 for inhibition of BRAF V600E mutant (unknown origin)

T1 sequence (Q16539 whole entry): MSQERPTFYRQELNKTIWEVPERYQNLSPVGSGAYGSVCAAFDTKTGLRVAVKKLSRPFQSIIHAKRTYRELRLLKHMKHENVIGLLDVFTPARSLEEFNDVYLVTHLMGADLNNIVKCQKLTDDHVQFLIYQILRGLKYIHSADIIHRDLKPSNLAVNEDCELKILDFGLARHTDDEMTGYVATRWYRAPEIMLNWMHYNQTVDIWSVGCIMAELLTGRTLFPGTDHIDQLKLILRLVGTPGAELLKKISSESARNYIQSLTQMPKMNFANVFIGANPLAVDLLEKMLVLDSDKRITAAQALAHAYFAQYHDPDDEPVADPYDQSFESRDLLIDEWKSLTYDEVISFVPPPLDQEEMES
Sequence of Serine/threonine-protein kinase B-raf (Homo sapiens), P15056 [V600E] (P15056 whole entry V600E): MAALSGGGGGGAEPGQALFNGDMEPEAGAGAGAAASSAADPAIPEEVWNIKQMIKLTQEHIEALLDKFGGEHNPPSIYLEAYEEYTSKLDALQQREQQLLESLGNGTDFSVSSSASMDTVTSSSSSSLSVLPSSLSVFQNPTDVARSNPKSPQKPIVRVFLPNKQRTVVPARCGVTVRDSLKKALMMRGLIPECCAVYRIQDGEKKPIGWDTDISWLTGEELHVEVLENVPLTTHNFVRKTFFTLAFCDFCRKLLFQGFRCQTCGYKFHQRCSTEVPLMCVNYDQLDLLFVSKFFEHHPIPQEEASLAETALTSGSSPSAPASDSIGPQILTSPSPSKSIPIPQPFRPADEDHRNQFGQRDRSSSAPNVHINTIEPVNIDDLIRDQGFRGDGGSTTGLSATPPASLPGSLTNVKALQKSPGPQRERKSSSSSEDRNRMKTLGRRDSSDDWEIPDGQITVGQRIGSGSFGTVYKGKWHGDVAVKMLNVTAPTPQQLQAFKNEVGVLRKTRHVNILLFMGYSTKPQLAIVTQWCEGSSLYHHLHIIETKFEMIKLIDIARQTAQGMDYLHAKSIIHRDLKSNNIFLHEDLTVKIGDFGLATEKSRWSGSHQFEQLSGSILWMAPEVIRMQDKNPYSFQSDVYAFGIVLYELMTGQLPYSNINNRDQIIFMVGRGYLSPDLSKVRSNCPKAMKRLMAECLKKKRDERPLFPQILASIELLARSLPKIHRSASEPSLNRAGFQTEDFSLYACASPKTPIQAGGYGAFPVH
T2 sequence (P15056 2-766 V600E limits assumed): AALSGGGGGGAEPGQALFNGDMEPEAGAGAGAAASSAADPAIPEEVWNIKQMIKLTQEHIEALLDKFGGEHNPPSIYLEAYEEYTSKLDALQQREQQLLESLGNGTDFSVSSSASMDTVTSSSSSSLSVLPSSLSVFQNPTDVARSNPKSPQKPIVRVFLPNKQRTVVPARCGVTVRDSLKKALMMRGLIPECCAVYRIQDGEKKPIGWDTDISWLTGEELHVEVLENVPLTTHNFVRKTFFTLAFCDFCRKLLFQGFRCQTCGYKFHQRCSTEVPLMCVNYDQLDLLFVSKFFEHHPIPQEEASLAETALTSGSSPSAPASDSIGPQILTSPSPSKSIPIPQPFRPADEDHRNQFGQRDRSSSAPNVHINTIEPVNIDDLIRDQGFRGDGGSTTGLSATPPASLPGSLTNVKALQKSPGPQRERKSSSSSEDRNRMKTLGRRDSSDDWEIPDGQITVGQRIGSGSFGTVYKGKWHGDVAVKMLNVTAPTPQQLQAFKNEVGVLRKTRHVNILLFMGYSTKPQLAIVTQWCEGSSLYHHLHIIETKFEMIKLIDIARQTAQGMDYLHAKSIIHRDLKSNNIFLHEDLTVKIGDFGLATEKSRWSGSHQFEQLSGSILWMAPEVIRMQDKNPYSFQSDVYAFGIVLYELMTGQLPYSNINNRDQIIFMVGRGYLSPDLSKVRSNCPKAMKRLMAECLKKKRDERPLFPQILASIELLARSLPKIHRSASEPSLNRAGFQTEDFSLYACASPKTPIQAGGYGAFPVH

| SMILES | inhibition [2] | inhibition [4] | IC50 (LOX IMVI) | further results |
| --- | --- | --- | --- | --- |
| COc1cc(-c2nc(-c3ccccc3)[nH]c2-c2ccnc(NCCCNS(=O)(=O)c3cccc(F)c3)n2)ccc1F | 82.7% | 72.5% | 0.9 µM | Ratio IC50 [1]: > 11.1; IC50 [3]: > 10 µM |
| COc1cc(-c2nc(-c3ccccc3)[nH]c2-c2ccnc(NCCCNS(=O)(=O)c3cccc4ccccc34)n2)ccc1Cl | 27.1% | 90% | 13.5 µM | – |
| O=S(=O)(NCCCNc1nccc(-c2[nH]c(-c3ccccc3)nc2-c2ccc(F)c(O)c2)n1)c1ccc(Cl)cc1 | 84.9% | 93.9% | 14.2 µM | – |
| O=S(=O)(NCCCNc1nccc(-c2[nH]c(-c3ccccc3)nc2-c2ccc(F)c(O)c2)n1)c1ccccc1 | 87% | 98.4% | 9.58 µM | IC50 [5]: 5.62 nM; IC50 [6]: 210 nM |
| COc1cc(-c2nc(-c3ccccc3)[nH]c2-c2ccnc(NCCCNS(=O)(=O)c3ccc(Cl)cc3)n2)ccc1Cl | 52.1% | 85.1% | 60.9 µM | – |
| O=S(=O)(NCCCNc1nccc(-c2[nH]c(-c3ccccc3)nc2-c2ccc(F)c(O)c2)n1)c1cccc2ccccc12 | 79.8% | 99.8% | 3.71 µM | – |
| O=S(=O)(NCCCNc1nccc(-c2[nH]c(-c3ccccc3)nc2-c2ccc(F)c(O)c2)n1)c1ccc(F)cc1 | 91.4% | 97% | 19.2 µM | – |
| COc1cc(-c2nc(-c3ccccc3)[nH]c2-c2ccnc(NCCCNS(=O)(=O)c3ccc(Cl)cc3)n2)ccc1F | 72.8% | 79.2% | 83.1 µM | – |
| COc1cc(-c2nc(-c3ccccc3)[nH]c2-c2ccnc(NCCCNS(=O)(=O)c3ccccc3)n2)ccc1Cl | 58.6% | 80% | 7.47 µM | – |
| O=S(=O)(NCCCNc1nccc(-c2[nH]c(-c3ccccc3)nc2-c2ccc(Cl)c(O)c2)n1)c1ccc(C(F)(F)F)cc1 | 54.3% | 99.2% | 10.1 µM | – |
| COc1cc(-c2nc(-c3ccccc3)[nH]c2-c2ccnc(NCCCNS(=O)(=O)c3ccc(C(F)(F)F)cc3)n2)ccc1F | 48.6% | 42.4% | 75.2 µM | – |
| COc1cc(-c2nc(-c3ccccc3)[nH]c2-c2ccnc(NCCCNS(=O)(=O)c3ccc(F)cc3)n2)ccc1Cl | 62.1% | 81% | 4.53 µM | – |
| O=S(=O)(NCCCNc1nccc(-c2[nH]c(-c3ccccc3)nc2-c2ccc(F)c(O)c2)n1)c1cccc(F)c1 | 90.5% | 100% | 7.89 µM | IC50 [5]: 30.3 nM; IC50 [6]: 140 nM |
| COc1cc(-c2nc(-c3ccccc3)[nH]c2-c2ccnc(NCCCNS(=O)(=O)c3cccc4ccccc34)n2)ccc1F | 44.4% | 81% | 14.9 µM | – |
| COc1ccc(S(=O)(=O)NCCCNc2nccc(-c3[nH]c(-c4ccccc4)nc3-c3ccc(Cl)c(OC)c3)n2)cc1 | 54.6% | 91.1% | 1.8 µM | – |
| O=S(=O)(NCCCNc1nccc(-c2[nH]c(-c3ccccc3)nc2-c2ccc(Cl)c(O)c2)n1)c1cccc(F)c1 | 78.6% | 101% | 33.6 µM | IC50 [5]: 14.8 nM |
| Cc1ccc(S(=O)(=O)/C=C/C#N)cc1 | – | – | – | IC50 [7]: 5180 nM |
| O=S(=O)(NCCCNc1nccc(-c2[nH]c(-c3ccccc3)nc2-c2ccc(Cl)c(O)c2)n1)c1ccccc1 | 82.2% | 99.4% | 2.63 µM | Ratio IC50 [1]: > 3.8; IC50 [3]: > 10 µM; IC50 [5]: 4.25 nM |
| Cc1ccc(S(=O)(=O)NCCCNc2nccc(-c3[nH]c(-c4ccccc4)nc3-c3ccc(Cl)c(O)c3)n2)cc1 | 70.8% | 101% | 6.02 µM | IC50 [5]: 8.04 nM |

| SMILES | inhibition [2] | inhibition [4] | IC50 (LOX IMVI) | further results |
| --- | --- | --- | --- | --- |
| O=S(=O)(NCCCNc1nccc(-c2[nH]c(-c3ccccc3)nc2-c2ccc(Cl)c(O)c2)n1)c1cccc2ccccc12 | 51.1% | 96.2% | 7.72 µM | – |
| COc1cc(-c2nc(-c3ccccc3)[nH]c2-c2ccnc(NCCCNS(=O)(=O)c3ccc(Br)cc3)n2)ccc1F | 73.4% | 81.5% | 33.9 µM | – |
| O=S(=O)(NCCNc1cc(-c2[nH]c(-c3ccccc3)nc2-c2cccc(O)c2)ccn1)c1ccc(O)cc1 | – | – | – | IC50 [8]: 32 nM |
| O=S(=O)(NCCCNc1nccc(-c2[nH]c(-c3ccccc3)nc2-c2ccc(Cl)c(O)c2)n1)c1ccc(O)cc1 | 77.6% | 101% | 36.8 µM | IC50 [5]: 7.81 nM |
| COc1cc(-c2nc(-c3ccccc3)[nH]c2-c2ccnc(NCCCNS(=O)(=O)c3ccc(C(F)(F)F)cc3)n2)ccc1Cl | 18.9% | 55.9% | 1.78 µM | Ratio IC50 [1]: > 5.62; IC50 [3]: > 10 µM |
| COc1ccc(S(=O)(=O)NCCCNc2nccc(-c3[nH]c(-c4ccccc4)nc3-c3ccc(F)c(OC)c3)n2)cc1 | 88.5% | 89.1% | 6.13 µM | – |
| COc1cc(-c2nc(-c3ccccc3)[nH]c2-c2ccnc(NCCCNS(=O)(=O)c3ccc(Br)cc3)n2)ccc1Cl | 30% | 88.3% | 23.7 µM | – |
| O=S(=O)(NCCCNc1nccc(-c2[nH]c(-c3ccccc3)nc2-c2ccc(Cl)c(O)c2)n1)c1ccc(Br)cc1 | 73.7% | 97.3% | 15.5 µM | IC50 [5]: 21.8 nM |
| O=S(=O)(NCCCNc1nccc(-c2[nH]c(-c3ccccc3)nc2-c2ccc(F)c(O)c2)n1)c1ccc(Br)cc1 | 84.8% | 100% | 5.66 µM | IC50 [5]: 26.3 nM; IC50 [6]: 330 nM |
| COc1cc(-c2nc(-c3ccccc3)[nH]c2-c2ccnc(NCCCNS(=O)(=O)c3ccccc3)n2)ccc1F | 83.5% | 77.3% | 4.52 µM | – |
| COc1cc(-c2nc(-c3ccccc3)[nH]c2-c2ccnc(NCCCNS(=O)(=O)c3cccc(F)c3)n2)ccc1Cl | 58.3% | 84.9% | 5.11 µM | – |
| COc1cc(-c2nc(-c3ccccc3)[nH]c2-c2ccnc(NCCCNS(=O)(=O)c3ccc(F)cc3)n2)ccc1F | 84.1% | 80.1% | 3.96 µM | – |
| Cc1ccc(S(=O)(=O)NCCCNc2nccc(-c3[nH]c(-c4ccccc4)nc3-c3ccc(F)c(O)c3)n2)cc1 | 87.8% | 101% | 26.3 µM | IC50 [5]: 8.68 nM; IC50 [6]: 200 nM |
| O=S(=O)(NCCCNc1nccc(-c2[nH]c(-c3ccccc3)nc2-c2ccc(Cl)c(O)c2)n1)c1ccc(F)cc1 | 85.5% | 97.1% | 2.3 µM | Ratio IC50 [1]: > 4.35; IC50 [3]: > 10 µM |
| COc1cc(-c2nc(-c3ccccc3)[nH]c2-c2ccnc(NCCCNS(=O)(=O)c3ccc(C)cc3)n2)ccc1F | 79.4% | 82.4% | 2.59 µM | – |
| O=S(=O)(NCCCNc1nccc(-c2[nH]c(-c3ccccc3)nc2-c2ccc(Cl)c(O)c2)n1)c1ccc(Cl)cc1 | 70.8% | 99.7% | 61.3 µM | – |
| O=S(=O)(NCCCNc1nccc(-c2[nH]c(-c3ccccc3)nc2-c2ccc(F)c(O)c2)n1)c1ccc(O)cc1 | 92.8% | 101% | 13.9 µM | Ratio IC50 (RAW264.7): 53.8; inhibition at 1 µM [9]: 85.2%; Ratio IC50 [10]: 49.8; IC50 [5]: 2.49 nM; IC50 [6]: 85 nM; IC50 [7]: 96.3 nM; inhibition at 10 µM [11]: 96.4%; Ratio IC50 [12]: 12.7 |
| O=S(=O)(NCCCNc1nccc(-c2[nH]c(-c3ccccc3)nc2-c2ccc(F)c(O)c2)n1)c1ccc(C(F)(F)F)cc1 | 65.4% | 98.4% | 2.45 µM | Ratio IC50 [1]: > 4.08; IC50 [3]: > 10 µM |
| COc1cc(-c2nc(-c3ccccc3)[nH]c2-c2ccnc(NCCCNS(=O)(=O)c3ccc(C)cc3)n2)ccc1Cl | 50.4% | 88.2% | 18.6 µM | – |
